Test results published in ChEMBL document CHEMBL1145471, “Small molecule regulators of autophagy identified by an image-based high-throughput screen” (Proc Natl Acad Sci U S A, 2007).
Activity calls are given as the source filed them. The rule behind the calls is not given here.

Columns and labels:
H4 [1] = experiment: Increase in long-lived protein degradation in human H4 cells after 1 hr relative to control; assay type: functional; set-up: concentration or dose not given beside the values
H4 [2] = experiment: Increase in light chain 3-GFP+ autophagosome vesicle number per cell in human H4 cells at 3.9 uM after 24 hrs by high throughput fluorescence microscopy relative to control; assay type: functional
Summary of the method: (§1)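 H4 cells stably expressing LC3-GFP, kept in DMEM/10% FBS at 37°C, 5% CO2, were seeded in 96-well plates and exposed to compound for 24 h. Cells were then fixed in 4% paraformaldehyde and stained with 3 μg/ml DAPI. Automated fluorescence microscopy scored the number, size and intensity of LC3-GFP spots. Values are percent of DMSO wells, in triplicate, mean ± SD. Rapamycin served as positive control.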

H4 [3] = experiment: Increase in FYVE-RFP+ vesicle intensity per cell in human H4 cells after 2 hrs relative to control; assay type: functional; set-up: concentration or dose not given beside the values
Summary of the method: (§2)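 H4 cells stably expressing FYVE-RFP (H4-FYVE), grown in DMEM with 10% FBS, penicillin/streptomycin and 2 mM L-glutamine at 37°C, 5% CO2, seeded in 96-well plates and exposed to compound. Fixed in 4% paraformaldehyde, nuclei stained with 3 μg/ml DAPI, FYVE-RFP+ vesicles quantified by high-throughput fluorescence microscopy against DMSO control. Triplicate wells, mean ± SD.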

H4 [4] = experiment: Increase in light chain 3-GFP+ autophagosome vesicle area per cell in human H4 cells at 3.9 uM after 24 hrs by high throughput fluorescence microscopy relative to control; assay type: functional
Summary of the method: (§3)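 H4 cells stably expressing LC3-GFP, seeded in 96-well plates and exposed to compound for 24 h; fixed in 4% paraformaldehyde, nuclei stained with 3 μg/ml DAPI. Automated fluorescence microscopy scored number, size and intensity of LC3-GFP spots; values expressed relative to DMSO-treated wells, rapamycin positive control. Triplicate wells, mean ± SD; experiments repeated three times.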

H4 [5] = experiment: Increase in FYVE-RFP+ vesicle intensity per cell in human H4 cells after 8 hrs relative to control; assay type: functional; set-up: concentration or dose not given beside the values; summary of the method: as §2
H4 [6] = experiment: Induction of light chain 3-GFP level in human H4 cells at 3.9 uM after 24 hrs by high throughput fluorescence microscopy relative to control; assay type: functional; summary of the method: as §1
H4 [7] = experiment: Reduction of poly(Q) level in human H4 cells expressing EGFP-Q79-HA after 24 hrs; assay type: functional, cell-based
Summary of the method: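 H4 cells were transiently transfected with an EGFP-Q79-HA expression vector. The medium was replaced 6 h after transfection and compounds were added. Poly(Q) was detected with anti-HA antibody.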

H4 [8] = experiment: Increase in light chain 3-GFP+ autophagosome vesicle intensity per cell in human H4 cells at 3.9 uM after 24 hrs by high throughput fluorescence microscopy relative to control; assay type: functional; summary of the method: as §3
H4 [9] = experiment: Increase in ratio of light chain 3 subunit 2 to light chain 3 subunit 1 in human H4 cells at 3.9 uM after 4 hrs by Western blot; assay type: functional, cell-based
Summary of the method: (§4)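 H4 cells were exposed to compound for 4 h, then lysed. Lysates were blotted with anti-LC3 antibody, with actin as loading control, and the LC3II/LC3I band ratio was taken.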

H4 [10] = experiment: Increase in long-lived protein degradation in human H4 cells after 2 hrs relative to control; assay type: functional; set-up: concentration or dose not given beside the values
H4 [11] = experiment: Increase in long-lived protein degradation in human H4 cells after 4 hrs relative to control; assay type: functional; set-up: concentration or dose not given beside the values
H4 [12] = experiment: Increase in long-lived protein degradation in human H4 cells after 24 hrs relative to control; assay type: functional; set-up: concentration or dose not given beside the values
H4 [13] = experiment: Increase in FYVE-RFP+ vesicle intensity per cell in human H4 cells after 4 hrs relative to control; assay type: functional; set-up: concentration or dose not given beside the values; summary of the method: as §2
[14] = biological target: T1, Serine/threonine-protein kinase mTOR (Homo sapiens, UniProt P42345); experiment: Effect on mTOR phosphorylation in human H4 cells at 3.9 uM after 4 hrs; assay type: cell-based
Summary of the method: (§5)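 H4 cells treated with compound for 4 h; lysates analysed by Western blot using anti-phospho/non-phospho mTOR antibody, with actin as loading control; rapamycin used for comparison. Cells grown in DMEM with 10% FBS, penicillin/streptomycin, 2 mM L-glutamine at 37°C, 5% CO2.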

H4 [15] = experiment: Increase in light chain 3-GFP+ autophagosome vesicle number per cell in human H4 cells at 5.4 uM after 24 hrs by high throughput fluorescence microscopy relative to control; assay type: functional; summary of the method: as §1
H4 [16] = experiment: Increase in ratio of light chain 3 subunit 2 to light chain 3 subunit 1 in human H4 cells at 5.4 uM after 4 hrs by Western blot; assay type: functional, cell-based; summary of the method: as §4
H4 [17] = experiment: Effect on FYVE-RFP+ vesicle intensity per cell in human H4 cells after 4 hrs relative to control; assay type: functional; set-up: concentration or dose not given beside the values; summary of the method: as §2
H4 [18] = experiment: Increase in light chain 3-GFP+ autophagosome vesicle intensity per cell in human H4 cells at 5.4 uM after 24 hrs by high throughput fluorescence microscopy relative to control; assay type: functional; summary of the method: as §3
H4 [19] = experiment: Effect on FYVE-RFP+ vesicle intensity per cell in human H4 cells after 8 hrs relative to control; assay type: functional; set-up: concentration or dose not given beside the values; summary of the method: as §2
H4 [20] = experiment: Induction of light chain 3-GFP level in human H4 cells at 5.4 uM after 24 hrs by high throughput fluorescence microscopy relative to control; assay type: functional; summary of the method: as §1
H4 [21] = experiment: Increase in light chain 3-GFP+ autophagosome vesicle area per cell in human H4 cells at 5.4 uM after 24 hrs by high throughput fluorescence microscopy relative to control; assay type: functional; summary of the method: as §3
[22] = biological target: T1, Serine/threonine-protein kinase mTOR; experiment: Effect on mTOR phosphorylation in human H4 cells at 5.4 uM after 4 hrs; assay type: cell-based; summary of the method: as §5
H4 [23] = experiment: Effect on FYVE-RFP+ vesicle intensity per cell in human H4 cells after 2 hrs relative to control; assay type: functional; set-up: concentration or dose not given beside the values; summary of the method: as §2
[24] = biological target: T1, Serine/threonine-protein kinase mTOR; experiment: Effect on mTOR phosphorylation in human H4 cells at 0.2 uM after 4 hrs; assay type: cell-based; summary of the method: as §5
H4 [25] = experiment: Increase in ratio of light chain 3 subunit 2 to light chain 3 subunit 1 in human H4 cells at 0.2 uM after 4 hrs by Western blot; assay type: functional, cell-based
Summary of the method: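 H4 cells were treated with each compound for 4 h, then lysed. Lysates were immunoblotted with anti-LC3 antibody, with actin as loading control. LC3II and LC3I bands were compared as an LC3II/LC3I ratio.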

H4 [26] = experiment: Increase in light chain 3-GFP+ autophagosome vesicle area per cell in human H4 cells at 0.2 uM after 24 hrs by high throughput fluorescence microscopy relative to control; assay type: functional
Summary of the method: (§6)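 H4 cells stably expressing LC3-GFP, seeded in 96-well plates and exposed to compound for 24 h; screening concentrations were 3–12 μM, with rapamycin 0.22 μM and bafilomycin A1 0.40 μM. Cells fixed in 4% paraformaldehyde and stained with 3 μg/ml DAPI. Number, size and intensity of LC3-GFP spots measured by high-throughput fluorescence microscopy and expressed as percent of DMSO-treated wells. Rapamycin was the positive control. Triplicate wells, mean ± SD; experiments repeated three times.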

H4 [27] = experiment: Increase in light chain 3-GFP+ autophagosome vesicle intensity per cell in human H4 cells at 0.2 uM after 24 hrs by high throughput fluorescence microscopy relative to control; assay type: functional; summary of the method: as §6
H4 [28] = experiment: Increase in light chain 3-GFP+ autophagosome vesicle number per cell in human H4 cells at 0.2 uM after 24 hrs by high throughput fluorescence microscopy relative to control; assay type: functional
Summary of the method: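 H4 cells stably expressing LC3-GFP were grown in DMEM with 10% FBS and 2 mM L-glutamine at 37°C, 5% CO2. They were exposed to each compound for 24 h, with DMSO as negative and rapamycin as positive control. Cells were then fixed in 4% paraformaldehyde and stained with 3 μg/ml DAPI. High-throughput fluorescence imaging scored LC3-GFP spot number, size and intensity, expressed relative to DMSO. Mean ± SD of triplicates; experiments repeated three times.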

H4 [29] = experiment: Induction of light chain 3-GFP level in human H4 cells at 0.2 uM after 24 hrs by high throughput fluorescence microscopy relative to control; assay type: functional

C=C(C)[C@H]1O[C@H]2CC[C@@]3(C)[C@@](O)(CC[C@H]4[C@@H]5OC(C)(C)[C@H]6C[C@@H]7C(=C)Cc8c(Cl)cc9[nH]c(c5c9c8[C@@]76O)[C@@]43C)[C@@]23O[C@H]3[C@H]1O [PENITREM A]
Activity (H4 [1]): 92.88% | Activity (H4 [2]): 146.36% | Activity (H4 [3]): 121.4% | Activity (H4 [4]): 163.15% | Activity (H4 [5]): 72.71% | Activity (H4 [6]): 93.08% | Activity (H4 [7]): Dose-dependent effect | Activity (H4 [8]): 166.85% | Activity (H4 [9]): Active | Activity (H4 [10]): 126.09% | Activity (H4 [11]): 132.13% | Activity (H4 [12]): 141.83% | Activity (H4 [13]): 87.41% | Activity [14]: inactive

O=c1[nH]c2ccccc2n1C1CCN(CCCC(c2ccc(F)cc2)c2ccc(F)cc2)CC1 [PIMOZIDE]
Activity (H4 [1]): 129.13% | Activity (H4 [15]): 218.96% | Activity (H4 [16]): Active | Activity (H4 [17]): 103.96% | Activity (H4 [7]): Dose-dependent effect | Activity (H4 [18]): 447.75% | Activity (H4 [10]): 155.8% | Activity (H4 [19]): 73.64% | Activity (H4 [20]): 127.14% | Activity (H4 [11]): 152.01% | Activity (H4 [12]): 162.47% | Activity (H4 [21]): 290.43% | Activity [22]: inactive | Activity (H4 [23]): 94.42%

CO[C@H]1C[C@@H]2CC[C@@H](C)[C@@](O)(O2)C(=O)C(=O)N2CCCC[C@H]2C(=O)O[C@H]([C@H](C)C[C@@H]2CC[C@@H](O)[C@H](OC)C2)CC(=O)[C@H](C)/C=C(\C)[C@@H](O)[C@@H](OC)C(=O)[C@H](C)C[C@H](C)/C=C/C=C/C=C/1C [SIROLIMUS]
Activity (H4 [1]): 159.89% | AC50 [24]: Not Active | Activity (H4 [25]): Active | Activity (H4 [5]): 152.35% | Activity (H4 [7]): Dose-dependent effect | Activity (H4 [26]): 259.68% | Activity (H4 [10]): 171.67% | Activity (H4 [11]): 149.89% | Activity (H4 [12]): 165.87% | Activity (H4 [27]): 285.38% | Activity (H4 [13]): 131.41% | Activity (H4 [28]): 205.66% | Activity (H4 [29]): 88.62%
